From ChEMBL document CHEMBL3763093, “The molecular structure of thio-ether fatty acids influences PPAR-dependent regulation of lipid metabolism” (Bioorg Med Chem, 2016)
Active and inactive are the calls of the source. The rule behind the calls is not given here.

Experiments:
[1] = Effect on fatty acid composition in human myotubes assessed as intracellular TTA level at 10 uM after 96 hrs; assay type: functional
In short: (§1)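 Differentiated human myotubes (7 days) treated 96 h with 10 or 30 μM compound or DMSO 0.1% (two controls). Cells washed, harvested, lipids extracted and methylated (methanol, sulfuric acid, 90 °C, 1 h); FA methyl esters quantified by GC with C21:0 internal standard, peaks confirmed by standards and GC/MS; values as mol % of intracellular fatty acids.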

[2] = Effect on fatty acid composition in human myotubes assessed as intracellular dTTA level at 10 uM after 96 hrs; assay type: functional; in short: as §1
[3] = Effect on fatty acid composition in human myotubes assessed as intracellular SFA level at 10 uM after 96 hrs (Rvb= 36.16%); assay type: functional; in short: as §1
[4] = Effect on fatty acid composition in human myotubes assessed as intracellular MUFA level at 10 uM after 96 hrs (Rvb= 41.04%); assay type: functional; in short: as §1
[5] = Effect on fatty acid composition in human myotubes assessed as intracellular PUFA n-3 level at 10 uM after 96 hrs (Rvb= 7.47%); assay type: functional; in short: as §1
[6] = Effect on fatty acid composition in human myotubes assessed as intracellular PUFA n-6 level at 10 uM after 96 hrs (Rvb= 13.41%); assay type: functional; in short: as §1
[7] = Effect on fatty acid composition in human myotubes assessed as intracellular PUFA n-9 level at 10 uM after 96 hrs (Rvb= 1.78%); assay type: functional; in short: as §1
[8] = Effect on fatty acid composition in human myotubes assessed as intracellular TTA level at 30 uM after 96 hrs; assay type: functional; in short: as §1
[9] = Effect on fatty acid composition in human myotubes assessed as intracellular dTTA level at 30 uM after 96 hrs; assay type: functional; in short: as §1
[10] = Effect on fatty acid composition in human myotubes assessed as intracellular SFA level at 30 uM after 96 hrs (Rvb= 36.16%); assay type: functional; in short: as §1
[11] = Effect on fatty acid composition in human myotubes assessed as intracellular MUFA level at 30 uM after 96 hrs (Rvb= 41.04%); assay type: functional; in short: as §1
[12] = Effect on fatty acid composition in human myotubes assessed as intracellular PUFA n-3 level at 30 uM after 96 hrs (Rvb= […]); assay type: functional; in short: as §1
[13] = Effect on fatty acid composition in human myotubes assessed as intracellular PUFA n-6 level at 30 uM after 96 hrs (Rvb= 13.41%); assay type: functional; in short: as §1
[14] = Effect on fatty acid composition in human myotubes assessed as intracellular PUFA n-9 level at 30 uM after 96 hrs (Rvb= 1.78%); assay type: functional; in short: as §1
[15] = Effect on fatty acid composition in human myotubes assessed as change in intracellular SFA level at 10 uM after 96 hrs relative to DMSO control; assay type: functional; in short: as §1
[16] = Effect on fatty acid composition in human myotubes assessed as change in intracellular SFA level at 30 uM after 96 hrs relative to DMSO control; assay type: functional; in short: as §1
[17] = Effect on fatty acid composition in human myotubes assessed as change in intracellular MUFA level at 10 uM after 96 hrs relative to DMSO control; assay type: functional; in short: as §1
[18] = Effect on fatty acid composition in human myotubes assessed as change in intracellular MUFA level at 30 uM after 96 hrs relative to DMSO control; assay type: functional; in short: as §1
Homo sapiens [19] = species on record: Homo sapiens; test: Induction of fatty acid oxidation in human myotubes using [14C]oleic acid as substrate preincubated for 96 hrs followed by substrate addition incubated for 4 hrs by liquid scintillation analysis; assay type: functional
In short: (§2)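 Myotubes differentiated 7 days were pretreated 96 h with 10 or 30 μM compound, 10 nM GW501516 or DMSO 0.1%, then given [1-14C]oleic acid (0.5 μCi/mL, 100 μM) in DPBS with HEPES 10 mM and L-carnitine 1 mM, 4 h at 37 °C. Trapped CO2 and cell-associated label counted by scintillation; uptake = CO2 + CA; Bradford protein; % of DMSO basal; n = 8–15.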

Homo sapiens [20] = species on record: Homo sapiens; test: Effect on intracellular [14C]oleic acid uptake in human myotubes at 10 to 30 uM preincubated for 96 hrs followed by substrate addition incubated for 4 hrs by liquid scintillation analysis; assay type: functional, cell-based; in short: as §2
[21] = Induction of fatty acid oxidation in human myotubes using [14C]oleic acid as substrate at 30 uM preincubated for 96 hrs followed by substrate addition incubated for 4 hrs by liquid scintillation analysis relative to control; assay type: functional; in short: as §2
[22] = biological target: T1, Peroxisome proliferator-activated receptor (Homo sapiens) (UniProt P37231+Q07869+Q03181); test: Agonist activity at PPAR in human myotubes assessed as ANGPTL4 mRNA expression at 30 uM after 96 hrs by qPCR analysis relative to control
In short: (§3)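 Myotubes from satellite cells of abdominal muscle biopsies of healthy donors, differentiated 7 days, then exposed 96 h to test lipids (30 μM) vs DMSO 0.1%. Total RNA isolated (RIN ≥7), reverse transcribed, real-time PCR with gene-specific primers; expression expressed relative to DMSO control.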

[23] = biological target: T1, Peroxisome proliferator-activated receptor (Homo sapiens); test: Agonist activity at PPAR in human myotubes assessed as FABP3 mRNA expression at 30 uM after 96 hrs by qPCR analysis relative to control; in short: as §3
[24] = biological target: T1, Peroxisome proliferator-activated receptor (Homo sapiens); test: Agonist activity at PPAR in human myotubes assessed as CD36 mRNA expression at 30 uM after 96 hrs by qPCR analysis relative to control; in short: as §3
[25] = biological target: T1, Peroxisome proliferator-activated receptor (Homo sapiens); test: Agonist activity at PPAR in human myotubes assessed as CPT1A mRNA expression at 30 uM after 96 hrs by qPCR analysis relative to control; in short: as §3
[26] = Effect on protein level in human myotubes at 10 to 30 uM; assay type: ADME
[27] = Effect on total fatty acid level in human myotubes assessed as per mg of protein at 10 to 30 uM; assay type: ADME

CCCCCCCCCCCCCCSCC(=O)O [TETRADECYLTHIOACETIC ACID]
Activity [1]: 13.02 mol%
Activity [2]: 1.11 mol%
Activity [3]: 26.24 mol%
Activity [4]: 35.09 mol%
Activity [5]: 7.86 mol%
Activity [6]: 14.34 mol%
Activity [7]: 2.2 mol%
Activity [8]: 31.81 mol%
Activity [9]: 1.28 mol%
Activity [10]: 18.25 mol%
Activity [11]: 28.44 mol%
Activity [12]: 6.62 mol%
Activity [13]: 11.78 mol%
Activity [14]: 1.73 mol%
Activity [15]: -27.2%
Activity [16]: -49.4%
Activity [17]: -14.6%
Activity [18]: -30.8%
Activity (Homo sapiens [19]): Dose-dependent effect
Activity (Homo sapiens [20]): inactive
fold change (FC) [21]: 3
fold change (FC) [22]: < 20
Activity [23]: Active
Activity [24]: Active
fold change (FC) [25]: 5
Activity [26]: Non-toxic
Activity [27]: Non-toxic
